# Experimental data: ChEMBL document CHEMBL1127661, “Synthesis of 2-methyl-(Z)-4-(phenylimino)naphth[2,3-d]oxazol-9-one , a monoimine quinone with selective cytotoxicity toward cancer cells” (1994)
# Key:
# MDA-MB-231 [1] = experiment: In vitro tumor cell growth inhibition was reported as the concentration that reduces MDA-MB-231/ATCC breast cancer cell growth to level at the start experiment.; assay type: functional, Homo sapiens
# Outline: (§1)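 NCI in vitro screen covering about 60 human cell lines from eight solid tumour types and leukaemia. Results were derived from dose-response curves. TGI is the concentration that holds cell growth at the level present at the start of the experiment. Values are given as log molar concentration. The mean graph midpoint (MG-MID) is the average across all cell lines tested, with a range of TGI values.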
# MDA-MB-435 [2] = experiment: In vitro tumor cell growth inhibition was reported as the concentration that reduces MDA-MB-435 breast cancer cell growth to 50% of level at the start experiment.; assay type: functional; conditions: Homo sapiens, read-out: Log LC50 (the source's name) (converted)
# Outline: (§2)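 Tested in the NCI in vitro anticancer screen, which covers about 60 human cell lines from eight solid-tumour types and leukaemia. Values were read from dose-response curves as log molar concentration. The endpoint is the concentration that reduces cell growth to 50% of the level at the start of the experiment (LC50).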
# Hs-578T [3] = experiment: In vitro tumor cell growth inhibition was reported as the concentration that reduces HS 578T breast cancer cell growth to 50% of level at the start experiment.; assay type: functional; conditions: Homo sapiens, read-out: Log LC50 (the source's name) (converted); outline: as §2
# LOX IMVI [4] = experiment: In vitro tumor cell growth inhibition was reported as the concentration that reduces LOXIMVI melanoma cell growth to 50% of level at the start experiment.; assay type: functional; conditions: Homo sapiens, read-out: Log LC50 (the source's name) (converted); outline: as §2
# M14 [5] = experiment: In vitro tumor cell growth inhibition was reported as the concentration that reduces M14 melanoma cell growth to 50% of level at the start experiment.; assay type: functional; conditions: Homo sapiens, read-out: Log LC50 (the source's name) (converted); outline: as §2
# MDA-N [6] = experiment: In vitro tumor cell growth inhibition was reported as the concentration that reduces MDA-N breast cancer cell growth to 50% of level at the start experiment.; assay type: functional; conditions: Homo sapiens, read-out: Log LC50 (the source's name) (converted); outline: as §2
# T47D [7] = experiment: In vitro tumor cell growth inhibition was reported as the concentration that reduces T-47D breast cancer cell growth to level at the start experiment.; assay type: functional, Homo sapiens; outline: as §1
# Tumor Cell line [8] = experiment: In vitro inhibition of cell growth; assay type: functional, Homo sapiens
# BT-549 [9] = experiment: In vitro tumor cell growth inhibition was reported as the concentration that reduces BT-549 breast cancer cell growth to level at the start experiment.; assay type: functional, Homo sapiens; outline: as §1
# MDA-N [10] = experiment: In vitro tumor cell growth inhibition was reported as the concentration that reduces MDA-N breast cancer cell growth to level at the start experiment.; assay type: functional, Homo sapiens; outline: as §1
# LOX IMVI [11] = experiment: In vitro tumor cell growth inhibition was reported as the concentration that reduces LOXIMVI melanoma cell growth to level at the start experiment.; assay type: functional, Homo sapiens; outline: as §1
# Malme-3M [12] = experiment: In vitro tumor cell growth inhibition was reported as the concentration that reduces MALME-3M melanoma cell growth to 50% of level at the start experiment.; assay type: functional; conditions: Homo sapiens, read-out: Log LC50 (the source's name) (converted); outline: as §2
# SK-MEL-5 [13] = experiment: In vitro tumor cell growth inhibition was reported as the concentration that reduces SK-MEL-5 melanoma cell growth to 50% of level at the start experiment.; assay type: functional; conditions: Homo sapiens, read-out: Log LC50 (the source's name) (converted); outline: as §2
# M14 [14] = experiment: In vitro tumor cell growth inhibition was reported as the concentration that reduces M14 melanoma cell growth to level at the start experiment.; assay type: functional, Homo sapiens; outline: as §1
# SK-MEL-2 [15] = experiment: In vitro tumor cell growth inhibition was reported as the concentration that reduces SK-MEL-2 melanoma cell growth to level at the start experiment.; assay type: functional, Homo sapiens; outline: as §1
# Tumor Cell line [16] = experiment: Concentration which reduces cell growth to level at the start of the experiment was reported as the mean graph medium for all the cell lines tested in vitro conditions; assay type: functional, Homo sapiens; outline: as §1
# Hs-578T [17] = experiment: In vitro tumor cell growth inhibition was reported as the concentration that reduces HS 578T breast cancer cell growth to level at the start experiment.; assay type: functional, Homo sapiens; outline: as §1
# BT-549 [18] = experiment: In vitro tumor cell growth inhibition was reported as the concentration that reduces BT-549 breast cancer cell growth to 50% of level at the start experiment.; assay type: functional; conditions: Homo sapiens, read-out: Log LC50 (the source's name) (converted); outline: as §2
# Malme-3M [19] = experiment: In vitro tumor cell growth inhibition was reported as the concentration that reduces MALME-3M melanoma cell growth to level at the start experiment.; assay type: functional, Homo sapiens; outline: as §1
# MCF7 [20] = experiment: In vitro tumor cell growth inhibition was reported as the concentration that reduces MCF-7 breast cancer cell growth to level at the start experiment.; assay type: functional, Homo sapiens; outline: as §1
# SK-MEL-2 [21] = experiment: In vitro tumor cell growth inhibition was reported as the concentration that reduces SK-MEL-2 melanoma cell growth to 50% of level at the start experiment.; assay type: functional; conditions: Homo sapiens, read-out: Log LC50 (the source's name) (converted); outline: as §2
# MCF7 [22] = experiment: In vitro tumor cell growth inhibition was reported as the concentration that reduces MCF-7 breast cancer cell growth to 50% of level at the start experiment.; assay type: functional; conditions: Homo sapiens, read-out: Log LC50 (the source's name) (converted); outline: as §2
# SK-MEL-5 [23] = experiment: In vitro tumor cell growth inhibition was reported as the concentration that reduces SK-MEL-5 melanoma cell growth to level at the start experiment.; assay type: functional, Homo sapiens; outline: as §1
# MDA-MB-435 [24] = experiment: In vitro tumor cell growth inhibition was reported as the concentration that reduces MDA-MB-435 breast cancer cell growth to level at the start experiment.; assay type: functional, Homo sapiens; outline: as §1
# T47D [25] = experiment: In vitro tumor cell growth inhibition was reported as the concentration that reduces T-47D breast cancer cell growth to 50% of level at the start experiment.; assay type: functional; conditions: Homo sapiens, read-out: Log LC50 (the source's name) (converted); outline: as §2
# MDA-MB-231 [26] = experiment: In vitro tumor cell growth inhibition was reported as the concentration that reduces MDA-MB-231/ATCC breast cancer cell growth to 50% of level at the start experiment..; assay type: functional; conditions: Homo sapiens, read-out: Log LC50 (the source's name) (converted); outline: as §2
structure (smiles),measurement,setting,value
Cc1nc2c(o1)C(=O)c1ccccc1/C2=N/c1ccccc1,Log concentration,MDA-MB-231 [1],-4.7
same,CC50,MDA-MB-435 [2],3.16 µM
same,CC50,Hs-578T [3],> 100 µM
same,CC50,LOX IMVI [4],6.31 µM
same,CC50,M14 [5],3.98 µM
same,CC50,MDA-N [6],3.16 µM
same,Log concentration,T47D [7],-5.1
same,Range,Tumor Cell line [8],2.02
same,Log concentration,BT-549 [9],-5.5
same,Log concentration,MDA-N [10],-6
same,Log concentration,LOX IMVI [11],-5.6
same,CC50,Malme-3M [12],5.01 µM
same,CC50,SK-MEL-5 [13],5.01 µM
same,Log concentration,M14 [14],-5.9
same,Log concentration,SK-MEL-2 [15],-5.6
same,Log concentration,Tumor Cell line [16],-5.13
same,Log concentration,Hs-578T [17],-5.3
same,CC50,BT-549 [18],6.31 µM
same,Log concentration,Malme-3M [19],-5.6
same,Log concentration,MCF7 [20],-5.3
same,CC50,SK-MEL-2 [21],6.31 µM
same,CC50,MCF7 [22],> 100 µM
same,Log concentration,SK-MEL-5 [23],-5.6
same,Log concentration,MDA-MB-435 [24],-6
same,CC50,T47D [25],> 100 µM
same,CC50,MDA-MB-231 [26],> 100 µM
Cc1nc2c(o1)/C(=N\c1ccccc1)c1ccccc1/C2=N/c1ccccc1,Range,Tumor Cell line [8],0.49
same,Log concentration,Tumor Cell line [16],-4.02
Cc1nc2c(o1)/C(=N\c1ccccc1)c1ccccc1C2=O,Range,Tumor Cell line [8],1.44
same,Log concentration,Tumor Cell line [16],-4.62
